This note sets out measurements from ChEMBL document CHEMBL1221233, “4''-O-(omega-Quinolylamino-alkylamino)propionyl derivatives of selected macrolides with the activity against the key erythromycin resistant respiratory pathogens” (2010).

Common to all, as to format: functional
Assay [1] relates to Staphylococcus aureus. The assay is described as follows: Antibacterial activity against inducible resistance to macrolide, licosamide and streptogramin Staphylococcus aureus 90256 by broth microdilution method. In outline:
(§1)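 Staphylococci were grown on Mueller-Hinton agar and then tested by CLSI-guideline broth microdilution against two-fold serial dilutions of compound. The result was recorded as the minimum inhibitory concentration.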
In general terms: Dilution methods test growth across graded concentrations, often in twofold steps.

Assay [2] concerns Streptococcus pyogenes. The assay is described as follows: Antibacterial activity against constitutive MLS resistance sStreptococcus pyogenes 166 GR-Micro by broth microdilution method. In outline:
(§2)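 MIC by CLSI broth microdilution. In the streptococcal medium, 5% horse serum replaced lysed blood. Compounds were tested as two-fold serial dilutions. Strains were first grown on Columbia agar with 5% sheep blood. The MIC was read as the lowest concentration inhibiting growth.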

Assay [3] concerns Staphylococcus aureus. The experiment in a line: Antibacterial activity against efflux-mediated macrolide-resistance Staphylococcus aureus PK1 by broth microdilution method. The procedure, abridged: as §1
For assay [4], the system named is Streptococcus pneumoniae. The experiment in a line: Antibacterial activity against inducible resistance to macrolide and constitutive resistance to lincosamide Streptococcus pneumoniae 134 GR M by broth microdilution method. In outline: as §2
Assay [5] concerns Streptococcus pyogenes. The experiment in a line: Antibacterial activity against efflux-mediated macrolide-resistance Streptococcus pyogenes 2 Finland by broth microdilution method. In outline: as §2
The subject of assay [6] is Streptococcus pneumoniae. The assay is described as follows: Antibacterial activity against constitutive MLS resistance Streptococcus pneumoniae 58 by broth microdilution method. The procedure, abridged: as §2
Assay [7] concerns Haemophilus influenzae. The assay is described as follows: Antibacterial activity against Haemophilus influenzae ATCC 49247 by broth microdilution method. The procedure, abridged: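 MIC by broth microdilution following CLSI guidelines, expressed in units of lg/mL. Twofold dilutions prepared in 96-well plates. H. influenzae grown on Mueller-Hinton chocolate agar before testing.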

The test system of assay [8] is Streptococcus pneumoniae. The experiment in a line: Antibacterial activity against efflux-mediated macrolide-resistance Streptococcus pneumoniae Ci137 by broth microdilution method. The procedure, abridged: as §2

In brackets after ≈: the same amount, converted by molar mass.

Take `CC[C@H]1OC(=O)[C@H](C)[C@@H](O[C@H]2C[C@@](C)(OC)[C@@H](OC(=O)CCNCCCCNc3ccc4c(=O)c(C(=O)O)cn(C)c4c3)[C@H](C)O2)[C@H](C)[C@@H](O[C@@H]2O[C@H](C)C[C@H](N(C)C)[C@H]2O)[C@](C)(O)C[C@@H](C)C(=O)[C@H](C)[C@@H](O)[C@]1(C)O`: the MIC in assay [1] is above 32 µg/mL; in assay [2] it was 16 µg/mL (≈ 14.9 µM); in assay [3], 4 µg/mL (≈ 3.71 µM); in assay [4], 2 µg/mL (≈ 1.86 µM); in assay [5], 0.25 µg/mL (≈ 0.232 µM); in assay [6], 4 µg/mL (≈ 3.71 µM). The MIC is above 32 µg/mL in assay [7] and 4 µg/mL (≈ 3.71 µM) in assay [8].

In the case of `CC[C@H]1OC(=O)[C@H](C)[C@@H](O[C@H]2C[C@@](C)(OC)[C@@H](OC(=O)CCNCCCCNc3ccc4c(=O)c(C(=O)O)cn(CC)c4c3)[C@H](C)O2)[C@H](C)[C@@H](O[C@@H]2O[C@H](C)C[C@H](N(C)C)[C@H]2O)[C@](C)(O)C[C@@H](C)NC(=O)[C@H](C)[C@@H](O)[C@]1(C)O`, the MIC was above 32 µg/mL in assay [1]; 32 µg/mL (≈ 28.9 µM) in assay [2]; 8 µg/mL (≈ 7.23 µM) in assay [3]; 8 µg/mL (≈ 7.23 µM) in assay [4]; 8 µg/mL (≈ 7.23 µM) in assay [5]; 16 µg/mL (≈ 14.5 µM) in assay [6]. Besides, the results for the MIC in assay [7] and in assay [8] were above 32 µg/mL and 2 µg/mL (≈ 1.81 µM), respectively.

For `CC[C@H]1OC(=O)[C@H](C)[C@@H](O[C@H]2C[C@@](C)(OC)[C@@H](OC(=O)CCNCCCCNc3ccc4c(=O)c(C(=O)O)cn(CC)c4c3)[C@H](C)O2)[C@H](C)[C@@H](O[C@@H]2O[C@H](C)C[C@H](N(C)C)[C@H]2O)[C@](C)(O)C[C@@H](C)CN(C)[C@H](C)[C@@H](O)[C@]1(C)O`, the MIC in assay [1] is above 32 µg/mL; in assay [2] it was 8 µg/mL (≈ 7.23 µM); in assay [3], 4 µg/mL (≈ 3.62 µM); in assay [4], 8 µg/mL (≈ 7.23 µM); in assay [5], 8 µg/mL (≈ 7.23 µM); in assay [6] it was 2 µg/mL (≈ 1.81 µM). The MIC in assay [7] was above 32 µg/mL; in assay [8] it was 1 µg/mL (≈ 0.904 µM).

`CC[C@H]1OC(=O)[C@H](C)[C@@H](O[C@H]2C[C@@](C)(OC)[C@@H](OC(=O)CCNCCCCNc3ccc4c(=O)c(C(=O)O)cn(C5CC5)c4c3)[C@H](C)O2)[C@H](C)[C@@H](O[C@@H]2O[C@H](C)C[C@H](N(C)C)[C@H]2O)[C@](C)(O)C[C@@H](C)CN(C)[C@H](C)[C@@H](O)[C@]1(C)O`: the MIC was found to be 8 µg/mL (≈ 7.15 µM) in assay [1]; 4 µg/mL (≈ 3.58 µM) in assay [2]; 2 µg/mL (≈ 1.79 µM) in assay [3]; 8 µg/mL (≈ 7.15 µM) in assay [4]; 1 µg/mL (≈ 0.894 µM) in assay [5]; 4 µg/mL (≈ 3.58 µM) in assay [6]. The results for the MIC in assay [7] and in assay [8] were 8 µg/mL (≈ 7.15 µM) and 0.5 µg/mL (≈ 0.447 µM), respectively.

For the compound `CC[C@H]1OC(=O)[C@H](C)[C@@H](O[C@H]2C[C@@](C)(OC)[C@@H](OC(=O)CCNCCNc3cc4c(=O)c(C(=O)OC)cn(C5CC5)c4cc3Cl)[C@H](C)O2)[C@H](C)[C@@H](O[C@@H]2O[C@H](C)C[C@H](N(C)C)[C@H]2O)[C@](C)(O)C[C@@H](C)C(=O)[C@H](C)[C@@H](O)[C@]1(C)O`, the MIC in assay [1] is above 64 µg/mL; in assay [2], 0.125 µg/mL (≈ 0.111 µM); in assay [3] it was 16 µg/mL (≈ 14.2 µM); in assay [4] it was at most 0.125 µg/mL; in assay [5] it was at most 0.125 µg/mL; in assay [6] it was at most 0.125 µg/mL. Further, the values for the MIC in assay [7] and in assay [8] were 2 µg/mL (≈ 1.78 µM) and at most 0.125 µg/mL, respectively.

On to `CC[C@H]1OC(=O)[C@H](C)[C@@H](O[C@H]2C[C@@](C)(OC)[C@@H](OC(=O)CCNCCNc3cc4c(=O)c(C(=O)O)cn(C5CC5)c4cc3Cl)[C@H](C)O2)[C@H](C)[C@@H](O[C@@H]2O[C@H](C)C[C@H](N(C)C)[C@H]2O)[C@](C)(O)C[C@@H](C)CN(C)[C@H](C)[C@@H](O)[C@]1(C)O`, for which the MIC in assay [1] was 0.5 µg/mL (≈ 0.445 µM); in assay [2], at most 0.125 µg/mL; in assay [3], 0.25 µg/mL (≈ 0.222 µM); in assay [4] it was at most 0.125 µg/mL; in assay [5], at most 0.125 µg/mL; in assay [6] it was at most 0.125 µg/mL. Moreover, the MIC in assay [7] was 1 µg/mL (≈ 0.889 µM); in assay [8], at most 0.125 µg/mL.

As to `CC[C@H]1OC(=O)[C@H](C)[C@@H](O[C@H]2C[C@@](C)(OC)[C@@H](OC(=O)CCNCCNc3cc4c(cc3F)c(=O)c(C(=O)O)cn4C3CC3)[C@H](C)O2)[C@H](C)[C@@H](O[C@@H]2O[C@H](C)C[C@H](N(C)C)[C@H]2O)[C@](C)(O)C[C@@H](C)CN(C)[C@H](C)[C@@H](O)[C@]1(C)O`, the MIC stood at 0.5 µg/mL (≈ 0.451 µM) in assay [1]; 2 µg/mL (≈ 1.8 µM) in assay [2]; 0.5 µg/mL (≈ 0.451 µM) in assay [3]; 1 µg/mL (≈ 0.902 µM) in assay [4]; 1 µg/mL (≈ 0.902 µM) in assay [5]; 0.25 µg/mL (≈ 0.226 µM) in assay [6]. Also, the MIC in assay [7] was determined as 2 µg/mL (≈ 1.8 µM); in assay [8] it was 0.25 µg/mL (≈ 0.226 µM).

As to `CC[C@H]1OC(=O)[C@H](C)[C@@H](O[C@H]2C[C@@](C)(OC)[C@@H](OC(=O)CCNCCNc3cc4c(=O)c(C(=O)O)cn(C5CC5)c4cc3Cl)[C@H](C)O2)[C@H](C)[C@@H](O[C@@H]2O[C@H](C)C[C@H](N(C)C)[C@H]2O)[C@](C)(O)C[C@@H](C)CN(C)[C@H](C)[C@H]2OC(=O)O[C@@]21C`, the MIC was 1 µg/mL (≈ 0.869 µM) in assay [1]; at most 0.125 µg/mL in assay [2]; 0.5 µg/mL (≈ 0.434 µM) in assay [3]; at most 0.125 µg/mL in assay [4]; at most 0.125 µg/mL in assay [5]; at most 0.125 µg/mL in assay [6]. Besides, the MIC in assay [7] was 2 µg/mL (≈ 1.74 µM); in assay [8], at most 0.125 µg/mL.

As for `CC[C@H]1OC(=O)[C@H](C)[C@@H](O[C@H]2C[C@@](C)(OC)[C@@H](O)[C@H](C)O2)[C@H](C)[C@@H](O[C@@H]2O[C@H](C)C[C@H](N(C)C)[C@H]2O)[C@](C)(O)C[C@@H](C)CN(C)[C@H](C)[C@@H](O)[C@]1(C)O` [AZITHROMYCIN], the MIC is above 64 µg/mL in assay [1]; above 64 µg/mL in assay [2]; above 64 µg/mL in assay [3]; above 64 µg/mL in assay [4]; 8 µg/mL (≈ 10.7 µM) in assay [5]; above 64 µg/mL in assay [6]. For the same compound, the results for the MIC in assay [7] and in assay [8] were 1 µg/mL (≈ 1.34 µM) and 8 µg/mL (≈ 10.7 µM), respectively.

As to `CC[C@H]1OC(=O)[C@H](C)[C@@H](O[C@H]2C[C@@](C)(OC)[C@@H](OC(=O)CCN(C)CCNc3ccc4c(c3)c(=O)c(C(=O)O)cn4C3CC3)[C@H](C)O2)[C@H](C)[C@@H](O[C@@H]2O[C@H](C)C[C@H](N(C)C)[C@H]2O)[C@](C)(O)C[C@@H](C)CN(C)[C@H](C)[C@@H](O)[C@]1(C)O`, the MIC was 1 µg/mL (≈ 0.905 µM) in assay [1]; at most 0.125 µg/mL in assay [2]; 1 µg/mL (≈ 0.905 µM) in assay [3]; 0.25 µg/mL (≈ 0.226 µM) in assay [4]; 0.5 µg/mL (≈ 0.453 µM) in assay [5]; at most 0.125 µg/mL in assay [6]. For the same compound, the MIC in assay [7] was 4 µg/mL (≈ 3.62 µM); in assay [8] it was at most 0.125 µg/mL.

On to `CC[C@H]1OC(=O)[C@H](C)[C@@H](O[C@H]2C[C@@](C)(OC)[C@@H](OC(=O)CCNCCCCNc3ccc4c(=O)c(C(=O)O)cn(C)c4c3)[C@H](C)O2)[C@H](C)[C@@H](O[C@@H]2O[C@H](C)C[C@H](N(C)C)[C@H]2O)[C@](C)(O)C[C@@H](C)NC(=O)[C@H](C)[C@@H](O)[C@]1(C)O`, for which the MIC in assay [1] is above 32 µg/mL; in assay [2] it was 32 µg/mL (≈ 29.3 µM); in assay [3], 16 µg/mL (≈ 14.6 µM); in assay [4], 16 µg/mL (≈ 14.6 µM); in assay [5], 8 µg/mL (≈ 7.32 µM); in assay [6] it was 32 µg/mL (≈ 29.3 µM). In addition, the figures for the MIC in assay [7] and in assay [8] were above 32 µg/mL and 4 µg/mL (≈ 3.66 µM), respectively.
